According to ChEMBL document CHEMBL4689842, “EUbOPEN Chemogenomics Library wave 1” (2021):

System: U2OS
Assay: Multiplex assay against U2OS
Assay type: toxicity, cell-based
Conditions: human
Outline: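 Tubulin, mitochondrial-mass and membrane-permeability phenotypes are per cents of healthy-nucleus cells. Cells were gated by CellPathfinder machine learning into Hoechst high-intensity objects or normal cells, normal cells into healthy, pyknosed or fragmented nuclei, and pyknosed cells into mitotic or apoptotic. Before that, live cells stained at seeding with Hoechst33342, BioTracker Green Microtubule Cytoskeleton Dye, MitoTracker Red and Annexin V Alexa Fluor 680 were imaged on a CQ1 microscope at 37°C and 5% CO2 after compound addition.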

[1] = 12 h, 1 µM, compound concentration 1 uM, replicate 1
[2] = 12 h, 1 µM, compound concentration 1 uM, replicate 2
[3] = 12 h, 10 µM, compound concentration 10 uM, replicate 1
[4] = 12 h, 10 µM, compound concentration 10 uM, replicate 2
[5] = 24 h, 1 µM, compound concentration 1 uM, replicate 1
[6] = 24 h, 1 µM, compound concentration 1 uM, replicate 2
[7] = 24 h, 10 µM, compound concentration 10 uM, replicate 1
[8] = 24 h, 10 µM, compound concentration 10 uM, replicate 2
[9] = 48 h, 1 µM, compound concentration 1 uM, replicate 1
[10] = 48 h, 1 µM, compound concentration 1 uM, replicate 2
[11] = 48 h, 10 µM, compound concentration 10 uM, replicate 1
[12] = 48 h, 10 µM, compound concentration 10 uM, replicate 2

Cl.Cl.Nc1ncnc2c1c(-c1cccc(OCc3ccccc3)c1)cn2[C@H]1C[C@@H](CN2CCC2)C1
Population Apoptotic (%) [1]: 33% | Population Fragmented Nuclei (%) [1]: 13% | Population Healthy Nuclei (%) [1]: 70% | Population Hoechst High Intensity Objects (%) [1]: 5% | Population Membrane Permeable-Phenotype (%) [1]: 8% | Population Mitochondria Different-Phenotype (%) [1]: 58% | Population Mitotic Cells (%) [1]: 66% | Population Normal (%) [1]: 94% | Population Pyknosed Nuclei (%) [1]: 16% | Population Tubulin-Different-Phenotype (%) [1]: 38% | Total Cell Count [1]: 176 | Population Apoptotic (%) [2]: 29% | Population Fragmented Nuclei (%) [2]: 11% | Population Healthy Nuclei (%) [2]: 67% | Population Hoechst High Intensity Objects (%) [2]: 6% | Population Membrane Permeable-Phenotype (%) [2]: 3% | Population Mitochondria Different-Phenotype (%) [2]: 71% | Population Mitotic Cells (%) [2]: 70% | Population Normal (%) [2]: 93% | Population Pyknosed Nuclei (%) [2]: 20% | Population Tubulin-Different-Phenotype (%) [2]: 52% | Total Cell Count [2]: 55 | Population Apoptotic (%) [3]: 81% | Population Fragmented Nuclei (%) [3]: 23% | Population Healthy Nuclei (%) [3]: 41% | Population Hoechst High Intensity Objects (%) [3]: 9% | Population Membrane Permeable-Phenotype (%) [3]: 67% | Population Mitochondria Different-Phenotype (%) [3]: 100% | Population Mitotic Cells (%) [3]: 18% | Population Normal (%) [3]: 90% | Population Pyknosed Nuclei (%) [3]: 35% | Population Tubulin-Different-Phenotype (%) [3]: 100% | Total Cell Count [3]: 135 | Population Apoptotic (%) [4]: 85% | Population Fragmented Nuclei (%) [4]: 22% | Population Healthy Nuclei (%) [4]: 47% | Population Hoechst High Intensity Objects (%) [4]: 8% | Population Membrane Permeable-Phenotype (%) [4]: 77% | Population Mitochondria Different-Phenotype (%) [4]: 97% | Population Mitotic Cells (%) [4]: 14% | Population Normal (%) [4]: 91% | Population Pyknosed Nuclei (%) [4]: 29% | Population Tubulin-Different-Phenotype (%) [4]: 97% | Total Cell Count [4]: 90 | Population Apoptotic (%) [5]: 56% | Population Fragmented Nuclei (%) [5]: 10% | Population Healthy Nuclei (%) [5]: 69% | Population Hoechst High Intensity Objects (%) [5]: 4% | Population Membrane Permeable-Phenotype (%) [5]: 5% | Population Mitochondria Different-Phenotype (%) [5]: 62% | Population Mitotic Cells (%) [5]: 43% | Population Normal (%) [5]: 95% | Population Pyknosed Nuclei (%) [5]: 20% | Population Tubulin-Different-Phenotype (%) [5]: 34% | Total Cell Count [5]: 176 | Population Apoptotic (%) [6]: 28% | Population Fragmented Nuclei (%) [6]: 13% | Population Healthy Nuclei (%) [6]: 64% | Population Hoechst High Intensity Objects (%) [6]: 6% | Population Membrane Permeable-Phenotype (%) [6]: 4% | Population Mitochondria Different-Phenotype (%) [6]: 68% | Population Mitotic Cells (%) [6]: 71% | Population Normal (%) [6]: 93% | Population Pyknosed Nuclei (%) [6]: 21% | Population Tubulin-Different-Phenotype (%) [6]: 39% | Total Cell Count [6]: 50 | Population Apoptotic (%) [7]: 90% | Population Fragmented Nuclei (%) [7]: 25% | Population Healthy Nuclei (%) [7]: 30% | Population Membrane Permeable-Phenotype (%) [7]: 92% | Population Mitochondria Different-Phenotype (%) [7]: 100% | Population Mitotic Cells (%) [7]: 9% | Population Pyknosed Nuclei (%) [7]: 43% | Population Tubulin-Different-Phenotype (%) [7]: 100% | Total Cell Count [7]: 157 | Population Apoptotic (%) [8]: 92% | Population Fragmented Nuclei (%) [8]: 21% | Population Healthy Nuclei (%) [8]: 35% | Population Hoechst High Intensity Objects (%) [8]: 9% | Population Membrane Permeable-Phenotype (%) [8]: 93% | Population Mitochondria Different-Phenotype (%) [8]: 96% | Population Mitotic Cells (%) [8]: 7% | Population Normal (%) [8]: 90% | Population Pyknosed Nuclei (%) [8]: 42% | Population Tubulin-Different-Phenotype (%) [8]: 96% | Total Cell Count [8]: 104 | Population Apoptotic (%) [9]: 65% | Population Fragmented Nuclei (%) [9]: 10% | Population Healthy Nuclei (%) [9]: 73% | Population Hoechst High Intensity Objects (%) [9]: 2% | Population Membrane Permeable-Phenotype (%) [9]: 4% | Population Mitochondria Different-Phenotype (%) [9]: 34% | Population Mitotic Cells (%) [9]: 34% | Population Normal (%) [9]: 97% | Population Pyknosed Nuclei (%) [9]: 16% | Population Tubulin-Different-Phenotype (%) [9]: 23% | Total Cell Count [9]: 182 | Population Apoptotic (%) [10]: 47% | Population Fragmented Nuclei (%) [10]: 8% | Population Healthy Nuclei (%) [10]: 76% | Population Hoechst High Intensity Objects (%) [10]: 3% | Population Membrane Permeable-Phenotype (%) [10]: 12% | Population Mitochondria Different-Phenotype (%) [10]: 44% | Population Mitotic Cells (%) [10]: 52% | Population Normal (%) [10]: 96% | Population Pyknosed Nuclei (%) [10]: 15% | Population Tubulin-Different-Phenotype (%) [10]: 26% | Total Cell Count [10]: 55 | Population Apoptotic (%) [11]: 100% | Population Fragmented Nuclei (%) [11]: 30% | Population Healthy Nuclei (%) [11]: 7% | Population Hoechst High Intensity Objects (%) [11]: 12% | Population Membrane Permeable-Phenotype (%) [11]: 100% | Population Mitochondria Different-Phenotype (%) [11]: 100% | Population Mitotic Cells (%) [11]: 0% | Population Normal (%) [11]: 87% | Population Pyknosed Nuclei (%) [11]: 61% | Population Tubulin-Different-Phenotype (%) [11]: 100% | Total Cell Count [11]: 203 | Population Apoptotic (%) [12]: 96% | Population Fragmented Nuclei (%) [12]: 21% | Population Healthy Nuclei (%) [12]: 38% | Population Hoechst High Intensity Objects (%) [12]: 23% | Population Membrane Permeable-Phenotype (%) [12]: 96% | Population Mitotic Cells (%) [12]: 3% | Population Normal (%) [12]: 76% | Population Pyknosed Nuclei (%) [12]: 40% | Total Cell Count [12]: 130
